pEC50: −log10 of the molar value.
How the values were obtained:
LNCaP [1] = assay: Cytotoxicity against human LNCaP cells after 5 days by MTT assay; type: functional; conditions: 120 h
Outline: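 LNCaP cells (RPMI 1640, 10% FBS, 1% penicillin/streptomycin, 37 °C, 5% CO2) seeded at 2 × 10^4 cells/well, left to adhere 24 h, then exposed to compounds in DMSO for five days, with compound and medium renewed on day 3. MTT (0.5 mg/mL) added for 2 h, formazan dissolved in DMSO, absorbance read at 560 nm. Triplicate wells, three independent experiments. GI50 from nonlinear regression.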

PC-3 = assay: Cytotoxicity against human PC3 cells after 5 days by MTT assay; type: functional; conditions: PC-3, 120 h
Outline: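 Growth inhibition by MTT assay with absorbance read at 560 nm. Values are means of three independent experiments.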

LNCaP [2] = assay: Down regulation of androgen receptor expression in human LNCaP cells by Western blot analysis; type: functional, cell-based
Outline: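 LNCaP cells cultured in T25 flasks and treated with compounds. Lysates made in 0.1 M Tris, 0.5% Triton X-100 and protease inhibitor, protein measured by Bradford assay, then run on 10% SDS-PAGE. AR detected with monoclonal AR441 (1:500) and HRP anti-mouse secondary (1:2000) by ECL. Signal normalized to β-actin.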

[3] = molecular target: T1, Androgen receptor (Homo sapiens) (UniProt P10275); assay: Displacement of [3H]R1881 from mutated androgen receptor expressed in human LNCaP cells; type: cell-based
T1 sequence (whole entry): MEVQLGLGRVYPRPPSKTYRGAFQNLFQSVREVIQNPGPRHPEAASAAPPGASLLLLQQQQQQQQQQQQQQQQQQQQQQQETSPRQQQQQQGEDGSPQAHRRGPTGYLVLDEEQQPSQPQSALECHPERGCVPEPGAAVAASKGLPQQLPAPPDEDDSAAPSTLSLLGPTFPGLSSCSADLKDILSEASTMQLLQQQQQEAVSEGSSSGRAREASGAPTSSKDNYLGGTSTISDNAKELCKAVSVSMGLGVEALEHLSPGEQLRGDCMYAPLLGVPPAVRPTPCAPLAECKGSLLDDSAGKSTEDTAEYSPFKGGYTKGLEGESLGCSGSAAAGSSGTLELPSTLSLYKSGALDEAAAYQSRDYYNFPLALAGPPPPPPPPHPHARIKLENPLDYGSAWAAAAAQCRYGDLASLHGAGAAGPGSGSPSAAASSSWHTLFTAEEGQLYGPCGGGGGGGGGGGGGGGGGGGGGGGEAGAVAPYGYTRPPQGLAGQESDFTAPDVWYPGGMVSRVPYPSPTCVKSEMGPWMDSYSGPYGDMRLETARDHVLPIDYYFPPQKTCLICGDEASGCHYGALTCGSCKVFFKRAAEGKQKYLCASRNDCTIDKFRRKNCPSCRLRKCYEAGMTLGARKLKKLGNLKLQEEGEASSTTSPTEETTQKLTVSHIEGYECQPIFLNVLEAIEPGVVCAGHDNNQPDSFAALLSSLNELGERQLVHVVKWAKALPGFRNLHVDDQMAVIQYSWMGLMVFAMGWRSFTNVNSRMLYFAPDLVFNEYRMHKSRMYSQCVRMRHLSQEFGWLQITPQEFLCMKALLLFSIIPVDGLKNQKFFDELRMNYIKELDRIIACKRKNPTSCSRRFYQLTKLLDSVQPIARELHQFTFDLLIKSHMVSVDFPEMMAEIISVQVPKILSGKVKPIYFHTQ

[4] = molecular target: T1, Androgen receptor (Homo sapiens); assay: Displacement of [3H]R1881 from wild type androgen receptor expressed in human PC3 cells; type: cell-based; conditions: PC-3
[5] = molecular target: T1, Androgen receptor (Homo sapiens); assay: Displacement of [3H]R1881 from wild type androgen receptor expressed in human PC3 cells at 10 uM; type: cell-based; conditions: PC-3
[6] = molecular target: T1, Androgen receptor (Homo sapiens); assay: Displacement of [3H]R1881 from wild type androgen receptor expressed in human PC3 cells at 20 uM; type: cell-based; conditions: PC-3
[7] = molecular target: T1, Androgen receptor (Homo sapiens); assay: Activity at androgen receptor expressed in human LNCaP cells assessed as decrease in dihydrotestosterone-stimulated transcriptional activity at 10 uM after 18 hrs by luciferase reporter gene assay; type: cell-based; set-up: scale not given: the % may be the effect or the level left
Outline: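 LNCaP cells transiently transfected with the probasin-driven ARR2-Luc reporter, held in steroid-free medium, then given vehicle or compound with or without 5 nM DHT for 18 h before luciferase read-out. Mean of three independent experiments.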

Compound	GI50 (LNCaP [1]) [µM]	GI50 (PC-3) [µM]	other results
Cc1ccc(NS(=O)(=O)c2ccc(F)cc2)c(C(=O)O)c1	10.7	> 100	–
Cc1ccc(NS(=O)(=O)c2ccc(C)cc2)cc1	0.00145	30.2	pEC50 (LNCaP [2]): 3.82; Activity [3]: Dose-dependent effect; Activity [4]: Dose-dependent effect; Activity [5]: 65%; Activity [6]: 80%; Activity [7]: 80%
Cc1ccc(NS(=O)(=O)c2ccccc2)c(C(=O)O)c1	0.0182	–	–
Cc1ccc(NS(=O)(=O)c2ccccc2)cc1	21.3	13.8	–
Cc1ccc(NS(=O)(=O)c2ccc(F)cc2)c([N+](=O)[O-])c1	0.00234	0.85	Activity [3]: Dose-dependent effect; Activity [4]: Dose-dependent effect; Activity [7]: 50%
Cc1ccc(S(=O)(=O)Nc2ccc(C)cc2[N+](=O)[O-])cc1	39.8	43.7	–
Cc1ccc(NCc2ccccc2)cc1 [N-BENZYL-4-METHYLANILINE]	> 100	52.4	–
O=[N+]([O-])c1ccccc1NS(=O)(=O)c1ccccc1	0.0148	22.9	–
Cc1ccc(CNc2ccc(C)cc2)cc1	19.1	29.5	–
Cc1ccc(-c2nnn[nH]2)c(NS(=O)(=O)c2ccc(F)cc2)c1	> 100	> 100	–
Cc1ccc(C#N)c(NS(=O)(=O)c2ccc(F)cc2)c1	30.2	> 100	–
Cc1ccc(S(=O)(=O)Nc2ccccc2[N+](=O)[O-])cc1	0.083	50.1	pEC50 (LNCaP [2]): < 3.82
Cc1ccc(NC(=O)c2ccc(C)cc2)cc1	55	26.9	–
Cc1ccc(NS(=O)(=O)c2ccccc2)c([N+](=O)[O-])c1	0.00295	60.2	–
Cc1ccc(S(=O)(=O)Nc2ccccc2)cc1	24	38.9	–
O=S(=O)(Nc1ccccc1)c1ccccc1 [PHENYL(PHENYLSULFONYL)AMINE]	–	> 100	–
Cc1ccc(N(C)S(=O)(=O)c2ccc(C)cc2)cc1	89.2	44.7	–
